According to ChEMBL document CHEMBL4007487, “Discovery of Novel Pyridone-Conjugated Monosulfactams as Potent and Broad-Spectrum Antibiotics for Multidrug-Resistant Gram-Negative Infections” (J Med Chem, 2017):
Values after ≈ are worked out from the molar mass of the structure shown.

How the values were obtained:
Klebsiella pneumoniae [1] = assay: Antibacterial activity against extended spectrum beta-lactamase KPC-2 producing multidrug resistant Klebsiella pneumoniae clinical isolates after 18 hrs by broth microdilution method; format: functional; conditions: Klebsiella pneumoniae, 18 h; read-out: MIC
Escherichia coli [2] = assay: In vivo antibacterial activity against Escherichia coli isolate 210737 infected in Kunming mouse systemic infection model assessed as increase in mouse survival administered subcutaneously 0.5 to 4 hrs post infection measured after 48 hrs by Bliss method; format: functional; conditions: isolate 210737, sc
Procedure, shortened: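 Kunming mice, half male and half female, 18–22 g, 5 per group. Lethal systemic infection by intraperitoneal injection of 0.5 mL clinical E. coli 210737 inoculum at 5×10^4 CFU/mL. Given subcutaneously twice, at 0.5 and 4.0 h post-infection, at doses of 0.625 to 20 mg/kg.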

Pseudomonas aeruginosa = assay: Antibacterial activity against extended spectrum beta-lactamase IMP-4 producing multidrug resistant Pseudomonas aeruginosa clinical isolates after 18 hrs by broth microdilution method; format: functional
Acinetobacter baumannii = assay: Antibacterial activity against extended spectrum beta-lactamase OXA-23 producing multidrug resistant Acinetobacter baumannii clinical isolates after 18 hrs by broth microdilution method; format: functional
Klebsiella pneumoniae [3] = assay: In vivo antibacterial activity against multidrug resistant Klebsiella pneumoniae isolate 212232 infected in Kunming mouse systemic infection model assessed as increase in mouse survival at 100 mg/kg, sc administered 0.5 to 4 hrs post infection measured after 48 hrs by Bliss method; format: functional; conditions: isolate 212232, sc
Procedure, shortened: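 Lethal intraperitoneal infection of Kunming mice (mixed sex, 18–22 g, 5 per group) with 0.5 mL MDR K. pneumoniae 212232 at 3×10^6 CFU/mL. The 100 mg/kg dose was given subcutaneously at 0.5 and 4.0 h post-infection. Read-out is the percentage of mice surviving at 48 h after treatment.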

Escherichia coli [4] = assay: Antibacterial activity against Escherichia coli isolate 210737 after 18 hrs by broth microdilution method; format: functional; conditions: isolate 210737, 18 h
Procedure, shortened: (§1)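 CLSI broth microdilution in Mueller-Hinton broth with 16 mg/L 2,2'-bipyridyl added. Compounds were dissolved in DMSO, or in water for meropenem and ceftizoxime sodium, then serially diluted in growth medium.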

Escherichia coli [5] = assay: Antibacterial activity against extended spectrum beta-lactamases producing Escherichia coli clinical isolates after 18 hrs by broth microdilution method; format: functional
Klebsiella pneumoniae [6] = assay: In vivo antibacterial activity against multidrug resistant Klebsiella pneumoniae isolate 212232 infected in Kunming mouse systemic infection model assessed as increase in mouse survival administered subcutaneously 0.5 to 4 hrs post infection measured after 48 hrs by Bliss method; format: functional; conditions: isolate 212232, sc
Procedure, shortened: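 Kunming mice, half male and half female, 18–22 g, 5 per group. Infected intraperitoneally with 0.5 mL of MDR clinical K. pneumoniae 212232 at 3×10^6 CFU/mL. Subcutaneous doses of 3.125, 6.25, 12.5, 25, 50 and 100 mg/kg were given at 0.5 and 4.0 h post-infection.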

Klebsiella pneumoniae [7] = assay: Antibacterial activity against Klebsiella pneumoniae isolate 212232 after 18 hrs by broth microdilution method; format: functional; conditions: isolate 212232, 18 h; procedure, shortened: as §1
[8] = Volume of distribution in steady state in Sprague-Dawley rat at 1 mg/kg, iv measured up to 180 mins by LC-MS/MS analysis; format: ADME, organism-based; conditions: in vivo, read-out: Vdss
Procedure, shortened: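 Male Sprague-Dawley rats (200–220 g, n = 3 per group) received 1.0 mg/kg iv in water. Blood was taken from the retrobulbar vein at 2, 5, 15, 30, 45, 60, 90 and 180 min. Plasma was quantified by LC–MS/MS, and parameters were derived by noncompartmental analysis of mean plasma concentrations.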

in vivo [9] = conditions: Sprague-Dawley, rat, iv, 1 mg/kg
[10] = Clearance in Sprague-Dawley rat at 1 mg/kg, iv measured up to 180 mins by LC-MS/MS analysis; conditions: in vivo
in vivo [11] = conditions: Sprague-Dawley, rat, iv, 1 mg/kg; remark: listed apart in the source
Plasma = assay: Fraction unbound in human plasma at 10 uM after 4 hrs by LC-MS/MS based rapid equilibrium dialysis method; format: ADME, cell-free
Procedure, shortened: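 Human plasma spiked at 10 μM was dialysed against buffer in a rapid equilibrium dialysis device for 4 h at 37 °C under 5% CO2 (n = 4). Both sides were quantified by LC–MS/MS. Fraction unbound was taken as the buffer concentration divided by the total plasma-side concentration.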

[12] = Drug degradation in human plasma at 10 uM after 4 hrs by LC-MS/MS analysis; format: ADME, cell-free; conditions: read-out: Drug degradation
Procedure, shortened: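 Human plasma containing compound (10 μM, n = 4) was incubated for 4 h at 37 °C under 5% CO2. Concentrations at T0 and at 4 h were measured by LC–MS/MS, and degradation was expressed as a percentage relative to the T0 average.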

SMILES	MIC (Klebsiella pneumoniae [1]) [µg/mL]	ED50 (Escherichia coli [2]) [mg/kg]	MIC (Pseudomonas aeruginosa) [µg/mL]	MIC (Acinetobacter baumannii) [µg/mL]	survival at 100 mg/kg (Klebsiella pneumoniae [3]) [%]	MIC (Escherichia coli [4]) [µg/mL]	MIC (Escherichia coli [5]) [µg/mL]	ED50 (Klebsiella pneumoniae [6]) [mg/kg]	MIC (Klebsiella pneumoniae [7]) [µg/mL]	Vd [8] [L/kg]	half-life (in vivo [9]) [min]	clearance at 3 h [10] [mL/min/kg]	AUC(0-t) at 3 h (in vivo [11]) [ng·h/mL]	Fu (Plasma) [%]	metabolised at 4 h, 10 µM [12] [%]
C[C@@H](O)[C@H]1C(=O)N2C(C(=O)O)=C(S[C@@H]3CN[C@H](C(=O)N(C)C)C3)[C@H](C)[C@H]12 [MEROPENEM]	32 to 64 (≈ 83.4 to 167 µM)	2.04	32 to 64 (≈ 83.4 to 167 µM)	64 (≈ 167 µM)	0	0.125 (≈ 0.326 µM)	0.125 to 8 (≈ 0.326 to 20.9 µM)	> 100	> 64						
CC(C)C(O/N=C(\C(=O)N[C@@H]1C(=O)N(OS(=O)(=O)O)C1(C)C)c1nc(N)sc1Cl)c1cc(=O)c(O)cn1O (some centres not stated)	0.06 to 0.5 (≈ 0.101 to 0.84 µM)	6.94	0.25 to 8 (≈ 0.42 to 13.4 µM)	0.06 to 2 (≈ 0.101 to 3.36 µM)		1 (≈ 1.68 µM)	0.06 to 1 (≈ 0.101 to 1.68 µM)		0.06 (≈ 0.101 µM)	1.41	90	26.9	634	23	22
CC1(C)[C@H](NC(=O)/C(=N\OC(CS(C)(=O)=O)c2cc(=O)c(O)cn2O)c2csc(N)n2)C(=O)N1OS(=O)(=O)O (some centres not stated)	0.06 to 2 (≈ 0.0983 to 3.28 µM)	5.32	1 to 32 (≈ 1.64 to 52.4 µM)	0.25 to 2 (≈ 0.409 to 3.28 µM)		0.06 (≈ 0.0983 µM)			0.06 (≈ 0.0983 µM)	0.21	19.8	9.3	1890	64	34
CC1(C)[C@H](NC(=O)/C(=N\OCc2cc(=O)c(O)cn2O)c2csc(N)n2)C(=O)N1OS(=O)(=O)O	0.25 to 64 (≈ 0.482 to 123 µM)	4.19	1 to 4 (≈ 1.93 to 7.71 µM)	0.5 to 64 (≈ 0.964 to 123 µM)	40	0.25 (≈ 0.482 µM)	0.25 to 1 (≈ 0.482 to 1.93 µM)	> 100	0.25 (≈ 0.482 µM)	0.14			1710	47	12
